Published values from different studies.
Observed: enzyme activity
Mode: inhibitor
HDAC1: Histone deacetylase 1 (HDAC1, Homo sapiens, UniProt Q13547)
PARP10: Protein mono-ADP-ribosyltransferase PARP10 (PARP10, Homo sapiens, UniProt Q53GL7)
Seed linoleate 13S-lipoxygenase-1: Seed linoleate 13S-lipoxygenase-1 (Glycine max, UniProt P08170)

| SMILES | target | test | conditions | IC50 [nM] |
| --- | --- | --- | --- | --- |
| COc1ccc(N(Cc2nc(-c3ccc(Cl)cc3)cs2)C(=O)CCCCCC(=O)NO)cc1 | HDAC1 |  |  | 1.7 |
| CCCCn1c(=O)c2cc(F)ccc2c2nnn(Cc3ccc(C)cc3)c21 | PARP10 |  |  | > 10000 |
| COc1ccc(N(Cc2nc(-c3ccc(C)cc3)cs2)C(=O)CCCCCC(=O)NO)cc1 | HDAC1 |  |  | 2.6 |
| O=c1[nH]c2c(nnn2Cc2ccccc2)c2ccc(F)cc12 | PARP10 |  |  | 933 |
| O=C(NO)c1ccc(Cn2cnc3c(Nc4cccc([N+](=O)[O-])c4)ncnc32)cc1 | Histone deacetylase 8 (HDAC8, Homo sapiens, UniProt Q9BY41) |  |  | 118 |
| O=c1[nH]c2c(nnn2-c2ccc(Br)cc2)c2ccccc12 | PARP10 |  |  | > 10000 |
| Nc1cnccc1Nc1ccc(Cl)c(Cl)c1 | Uracil-DNA glycosylase (UNG, Homo sapiens, UniProt P13051) |  |  | > 100000 |
| Cc1ccc(Cn2nnc3c4ccccc4c(=O)[nH]c32)cc1 | PARP10 |  |  | 204 |
| COc1ccc(N(Cc2csc(-c3ccc(C)cc3)n2)C(=O)CCCCCC(=O)NO)cc1 | HDAC1 |  |  | 0.8 |
| O=C(NO)c1ccc(Cn2cnc3c(Nc4ccc(F)c(Cl)c4)ncnc32)cc1 | HDAC1 | fluorescence |  | 341 |
| Cc1ccc(S(=O)(=O)[N](Nc2ccc([N+](=O)[O-])cc2[N+](=O)[O-])[Sn]([Cl])[Cl])cc1 | Polyunsaturated fatty acid 5-lipoxygenase (ALOX5, Homo sapiens, UniProt P09917) |  |  | 1520 |
| c1c(N2CCCC2)nc(N2CCCC2)nc1N1CCNCC1 | Caspase-5 (CASP5, Homo sapiens, UniProt P51878) |  | with preincubation | 138 |
| O=C(CCCCCC(=O)N(Cc1nc(-c2ccccc2)cs1)c1ccc(OCc2ccc(F)cc2)cc1)NO | HDAC1 |  |  | 3.8 |
| Cc1ccccc1Cn1nnc2c3ccc(F)cc3c(=O)[nH]c21 | PARP10 |  |  | > 10000 |
| Nc1ccccc1NC(=O)c1ccc(Cn2cnc3c(Nc4ccc(Cl)cc4)ncnc32)cc1 | HDAC1 | fluorescence |  | 14.1 |
| O=C(CCCCc1ccc(CO)cc1)C(F)(F)C(F)(F)F | Cytosolic phospholipase A2 (PLA2G4A, Homo sapiens, UniProt P47712) |  |  | 121000 |
| COc1ccc(N(Cc2csc(-c3ccc(Cl)cc3)n2)C(=O)CCCCCC(=O)NO)cc1 | HDAC1 |  |  | 1 |
| O=c1cc(-c2ccccc2)oc2cc(O)c(O)c(O)c12 | Seed linoleate 13S-lipoxygenase-1 |  |  | 6360 |
| CCCOc1ccc(N(Cc2nc(-c3ccccc3)cs2)C(=O)CCCCCC(=O)NO)cc1 | HDAC1 |  |  | 2.2 |
| O=c1[nH]c2c(nnn2C2CCCCC2)c2ccccc12 | PARP10 |  |  | > 10000 |
| COc1ccc(Nc2ncnc3c2ncn3Cc2ccc(C(=O)NO)cc2)cc1 | HDAC1 | fluorescence |  | 260 |
| CCCCCn1nnc2c3ccccc3c(=O)[nH]c21 | PARP10 |  |  | 182 |
| COc1ccc(N(Cc2csc(-c3ccccc3)n2)C(=O)CCCCCC(=O)NO)cc1 | HDAC1 |  |  | 1.1 |
| O=C(O[C@@H]1COC(=O)c2cc(O)c(O)c(O)c2-c2c(cc(O)c(O)c2O)C(=O)O[C@H]1[C@@H]1OC(=O)c2cc(O)c(O)c(O)c2-c2c(O)c(O)c(O)c3c2C(=O)O[C@H]1[C@@H]3O)c1cc(O)c(O)c(O)c1 | Seed linoleate 13S-lipoxygenase-1 |  |  | 36200 |
| Cc1ccc(Cn2nnc3c4cc(C)ccc4c(=O)[nH]c32)cc1 | PARP10 |  |  | > 10000 |
